# Assay outcomes: PubChem, Columbia University Molecular Screening Center
# Insulin prom act – TRM-6 insulin promoter activation. AID 1296. activation, % at 2 µM. TRM-6 cells, insulin promoter eGFP reporter, imaging; plate-scaled: unstimulated 0, stimulated control 100. actives 0.81% (n = 130,000);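 active means activation at 2 µM above a set limit, confirmed on inspection of the cell images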;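 further: share of cells whose green reporter signal exceeds an intensity cutoff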
#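 Test system: human fetal islet-derived TRM-6 cells with tamoxifen-inducible insulin promoter–eGFP reporter. Compound dosing: 2 µM final, single concentration. Incubation: tamoxifen pre-incubation 15 h overnight, then compound exposure 48 h at 37 °C. Signal: fixed-cell fluorescence microscopy, eGFP plus Hoechst.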
# The depositor's hits bear a star; [ ] = another dose, or the depositor's remark. This excerpt belongs to a sample that is enriched for hits.
SMILES,Insulin prom act
CCC(=O)N1C(=O)C2(Nc3ccccc3N2)c2ccccc21,8.1
COc1ccc(-c2cc(C(F)(F)F)nc(SCCC(=O)N3CCOCC3)n2)cc1,8.1
COC(=O)c1ccc(NC(=O)COc2ccc(S(=O)(=O)NC(C)C)cc2)cc1,225.7
CC1CCCCN1C(=O)COc1ccccc1F (configuration not stated),0.0
O=C(CN1C(=O)S/C(=C/C=C/c2ccccc2)C1=O)Nc1ccc(C(=O)O)cc1,550.0*
COc1ccc(S(=O)(=O)N2CCOCC2)cc1NC(=O)CSc1nnc2ccccn12,0.0
CC(=O)c1c(C)[nH]c(C(=O)CN2C(=O)NC(C)(c3ccc(C)cc3)C2=O)c1C (configuration not stated),0.0
Cc1nc(N2CCN(S(=O)(=O)c3ccccc3)CC2)c2cc(-c3ccccc3)sc2n1,81.2*
Cc1cc(C2C(C#N)=C(N)SC(N)=C2C#N)c(C)s1,184.6
O=C(NCc1ccccc1)c1ccc(S(=O)(=O)C(F)F)cc1,-3.3
COC(=O)c1c(-c2ccncc2)csc1NC(=O)c1ccoc1C,-8.6
Cc1c(NS(=O)(=O)N2CCCCC2)c(=O)n(-c2ccccc2)n1C,7.1
CC(OC(=O)CCc1nc2ccccc2c(=O)[nH]1)C(=O)c1ccc(Br)cc1 (configuration not stated),0.0
COC(=O)c1c(NC(=O)CSc2nnnn2-c2ccccc2)sc2c1CCCC2,2.8
CC(C(=O)OCC(=O)Nc1cccc(S(=O)(=O)N2CCOCC2)c1)N1C(=O)c2ccccc2C1=O (configuration not stated),-9.1
COc1cc(-c2nnc(Sc3ccc(C(F)(F)F)cc3[N+](=O)[O-])o2)cc(OC)c1OC,3.1
O=c1c2ccccc2nnn1CSc1nnc(-c2cccs2)n1Cc1ccccc1,4.3
Cc1ccc(NC(=O)CSCC(=O)Nc2ncc3c(n2)CC(c2ccco2)CC3=O)cc1 (configuration not stated),2.7
CN(C)C(=O)N1CCCC(C(=O)NCc2ccccc2Cl)C1 (configuration not stated),-7.7
Cc1ccc(C)c(NC(=O)Cn2nc([N+](=O)[O-])c(Br)c2C)c1,0.0
Cc1ccc(CC2CC(=O)N(c3nc4ccccc4n3C)C2=O)cc1 (configuration not stated),-4.2
Cc1ncc(CSc2nnnn2-c2ccccc2)c(N)n1,218.8
COC(=O)C1=NN(c2ccc(C)cc2)C2(S1)SC(C(C)=O)=C(C)N2c1ccccc1 (configuration not stated),0.0
CCN(CC(=O)NCCc1ccccc1)S(=O)(=O)c1ccc(Br)cc1,4.2
CCS(=O)CCSc1nc2ccccc2s1 (configuration not stated),2.7
SMILES,Insulin prom act
Cc1cccc(-c2csc(N)c2C(=O)OC(C)C)c1,6.5
Cc1cc(C)nc(NS(=O)(=O)c2ccc(NC(=O)COc3ccccc3)cc2)n1,-2.7
O=C(CN1C(=O)/C(=C/c2cccc(Br)c2)SC1=S)N1CCCC1,121.2
CN1CCC(N(C)C(=O)CCc2nc3ccccc3c(=O)[nH]2)CC1,-2.3
Cc1cccc(C(=O)NC(=S)N2CCc3ccccc3C2)c1,7.1
O=C1C2C3C=CC(CC3)C2C(=O)N1c1ccc2c(c1)OCO2 (configuration not stated),107.1
Nc1nc(CN2CCN(c3ccccn3)CC2)nc(Nc2ccc(Cl)cc2)n1,0.0
O=C(CCSc1ccccc1)N1CCN(C(=O)c2ccco2)CC1,156.3
Cc1ccc(-c2c[n+](CC(=O)Nc3cc(=O)n(C)c(=O)n3C)c3n2CCC3)cc1,0.0
O=C(Nc1cnccn1)Nc1cccc(Cl)c1Cl,-6.7
Oc1ccc(-c2csc(-c3ccccc3)n2)cc1O,7.0
Cc1cc(C)cc(Oc2ccccc2/C=N\O)c1,223.3*
COc1ccc(/C=N\NC(=O)c2cccc(Br)c2)c(OC)c1,-7.1
COCCCNC(=S)NNC(=O)C1CC1c1ccc(C(C)(C)C)cc1 (configuration not stated),788.9*
CC(C)N(C(=S)Nc1cccc(C(F)(F)F)c1)C(C)c1ccccn1 (configuration not stated),-7.1
CS(=O)(=O)N1CCC(C(=O)Nc2ccc(Br)cc2F)CC1,-3.2
c1cncc(Nc2nc(-c3ccncc3)cs2)c1,-4.3
Cc1c(NS(=O)(=O)c2ccc(Br)s2)c(=O)n(-c2ccccc2)n1C,5.1
CCC(C)(C)NC(=O)CN(Cc1cccs1)C(=O)CCC(=O)Nc1nccs1,6.7
CCC1=Nc2cc(C(=O)O)ccc2Sc2ccccc21,-2.4
S=C(Nc1ccc(Cl)c(Cl)c1)NC1CCCCC1,9.1
c1coc(Cn2c(SCc3nc4ccccc4[nH]3)nnc2-c2cccs2)c1,123.1*
CCCOC(=O)CCCCCCCCC(O)CN1CCCCC1 (configuration not stated),0.0
COCCn1c(=S)[nH]c2cc(OC)c(OC)cc2c1=O,4.8
CC1(C)Cc2c(sc(NC(=S)NC(=O)c3ccccc3)c2C(=O)O)CO1,0.0
SMILES,Insulin prom act
CC12CN3CC(C)(CN(C1)C3c1ccc3c(c1)OCO3)C2=O (configuration not stated),437.5*
Cc1cc(NC(=O)CCC(=O)N(c2ccccc2)C(C(=O)NC2CCCCC2)c2cccs2)no1 (configuration not stated),323.3
COc1ccc(C2CC(c3ccc(Br)cc3)=NN2C(=O)c2cccnc2)cc1 (configuration not stated),0.0
Cc1cccc(N2CCN(Cc3nc(-c4cccc(Oc5ccccc5)c4)oc3C)CC2)n1,8.7
CC(=O)Nc1cc(Cl)ccc1OS(=O)(=O)c1ccc(C)cc1,-6.5
Cc1nn(-c2ccccc2)c(Oc2ccccc2)c1C=O,6.7
O=C(NCc1ccco1)C1CCCN1S(=O)(=O)c1ccc2ccccc2c1 (configuration not stated),-5.7
Cc1cc(=O)n2[nH]c(NCc3ccccc3F)nc2n1,0.0
Cc1ccc(S(=O)(=O)N2CCC(C(=O)NCc3ccccc3Cl)CC2)cc1,91.4*
O=S(=O)(NC(=S)NC1CCCCC1)c1ccc(Br)cc1,-9.5
CCOC(=O)c1ccc(CNCc2ccc(Br)cc2)cc1,0.0
Cc1ccc2c(c1)nnn2C1CCN(C(=O)C2CCCCC2)CC1,124.2
COc1cc([N+](=O)[O-])cc2sc(NC(=O)C3CC3)nc12,0.0
COc1ccc(OC)c2sc(N(CCN(C)C)C(=O)c3cc(Cl)sc3Cl)nc12,283.3*
CN(C)CCN(C(=O)c1cccc(Cl)c1)c1nc2c(Cl)cccc2s1,-9.7
CCOC(=O)NC(=O)c1cn(CCN(C)C)c(=O)[nH]c1=O,7.1
Clc1ccccc1-c1ccc(/C=N/Nc2nncc(-c3ccccc3)n2)o1,5.6
Cc1sc2nc(CN(C(=O)NC3CCCCC3)C3CCCCC3)[nH]c(=O)c2c1C,363.2
COP(C)(=O)c1c(C)nn(-c2ccccc2)c1C (configuration not stated),83.6*
CC1CCN(C(=O)C2CCN(S(=O)(=O)c3cnc[nH]3)CC2)CC1,506.3*
O/N=C/c1cc(Cl)ccc1OCc1ccccc1Cl,0.0
O=[N+]([O-])c1ccc(/C=C/C2=NN(c3ccccc3)C(c3ccco3)C2)cc1 (configuration not stated),284.6*[fluoresces]
CO/N=C(/CS(=O)(=O)c1ccc(C)cc1)c1ccc(OC)cc1,3.2
O=S1(=O)C=C(Sc2nnc(-c3ccccc3)o2)c2ccccc21,270.4*
O=C(c1ccco1)N(CCC(c1ccccc1)c1ccco1)Cc1ccccc1 (configuration not stated),7.4
SMILES,Insulin prom act
CSc1nsc(NC(=O)Cc2ccccc2)n1,103.2*
Cn1c(=O)c2c(nc(SCC(=O)NCC3CCCO3)n2Cc2ccc(F)cc2)n(C)c1=O (configuration not stated),0.0
COC(=O)CCSCC(=O)N1N=C(c2ccc(Br)cc2)CC1c1cccc(OC)c1OC (configuration not stated),386.7*
C=CCn1c(CNC(=O)c2ccco2)nnc1SCC(=O)c1ccccc1,255.0*
COC(=O)c1c(C(=O)OC)c(-c2ccc(Cl)cc2)n2c1CS(=O)(=O)C2,0.0
CCCn1nnnc1NC(=O)COc1ccc(Cl)c(C)c1,2.7
CCOC(=O)NC(=S)Nc1c(C)n(C)n(-c2ccccc2)c1=O,0.0
